Assay results published in ChEMBL document CHEMBL1131326, “Design, synthesis, and antiviral evaluations of 1-(substituted benzyl)-2-substituted-5,6-dichlorobenzimidazoles as nonnucleoside analogues of 2,5,6-trichloro-1-(beta-D-ribofuranosyl)benzimidazole” (J Med Chem, 1998).

Experiments:
Human alphaherpesvirus 1 = test: Antiviral activity against herpes simplex virus type-1 (HSV-1); assay type: functional, organism-based
Method in brief: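 BSC-1 cells (10 000/well, MEM(E) + 10% calf serum) incubated overnight, then given drug in quadruplicate plus HSV-1 KOS at 100 pfu/well; 3 days at 37 °C. ELISA with HRP-conjugated rabbit anti-HSV-1 antibody, TMB substrate, stopped with H₂SO₄, absorbance at 450 and 570 nm; IC50 by regression of % absorbance reduction vs log concentration.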

HFF = test: Visual cytotoxicity scored on HFF cells at a time of HCMV plaque enumeration; assay type: functional, cell-based; conditions: Homo sapiens
Method in brief: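 Cytotoxicity in stationary HFF cells scored by microscopic inspection of cells not affected by virus, at time of HCMV plaque enumeration, in the plaque-assay plates.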

Human betaherpesvirus 5 [1] = test: Compound was tested for antiviral activity against human cytomegalovirus (HCMV) by plaque reduction assay; assay type: functional, organism-based
Method in brief: (§1)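 HFF monolayers infected with about 100 pfu/cm² of HCMV Towne (isolate Po); after adsorption, compound in growth medium added to duplicate wells at four to eight concentrations.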

KB = test: Inhibition of KB cell growth determined by quadruplicate assays; assay type: functional, cell-based; conditions: Homo sapiens
Method in brief: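 KB cells seeded at 3000-5000/well, overnight at 37 °C, then compound in quadruplicate at six to eight concentrations for 48 h (about two doublings) in CO₂. Cells fixed in 95% ethanol, stained with 0.1% crystal violet, dye eluted with acidified ethanol and read at 570 nm; IC50 by regression vs log concentration.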

CEM-SS [2] = test: Cytotoxicity against CEM-SS cells in terms of incorporation of [3H]dThd; assay type: functional, cell-based; conditions: Homo sapiens
Method in brief: (§2)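 DNA synthesis in CEM-SS cells measured as uptake of [³H]dThd into total acid-precipitable material; results averaged from duplicate experiments.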

[3] = tested on: Human immunodeficiency virus 1; test: Activity against HIV-1 by syncytial plaque assay performed in duplicate using CEM-SS cells; assay type: functional, organism-based; conditions: Human immunodeficiency virus 1, CEM-SS
Method in brief: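 Syncytial plaque assay: poly-L-lysine-adherent CEM-SS cells infected with HIV-1 strain IIIB with or without compound at selected concentrations; syncytial plaques counted at 30-fold magnification 7 days postinfection; duplicate. IC50 from linear regression of percent inhibition against log concentration.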

Human betaherpesvirus 5 [4] = test: Antiviral activity against human cytomegalovirus (HCMV) by plaque reduction assay; assay type: functional, organism-based; method in brief: as §1
[5] = Compound was tested for antiviral activity against HIV resistant to TIBO A-17; assay type: functional, Human immunodeficiency virus 1
Method in brief: (§3)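 Syncytial plaque assay in duplicate sets on CEM-SS cells made adherent with poly-L-lysine. Virus was the A17 HIV-1 variant, resistant to nonnucleoside RT inhibitors including TIBO, or HIV-2, both from the AIDS Research and Reference Program. Infection was in the presence or absence of compound; syncytial plaques were counted at 30-fold magnification 7 days postinfection. IC50 came from linear regression of percent inhibition against log concentration.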

[6] = (§4) Compound was tested for antiviral activity against matched pairs of HIV-1 resistant to AZT; assay type: functional, Human immunodeficiency virus 1
Method in brief: (§5)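 Matched clinical pairs of AZT-sensitive and AZT-resistant HIV-1 (C-691/G762 or H-112/G910, depending on compound series) were tested by syncytial plaque assay in duplicate sets on poly-L-lysine-adherent CEM-SS cells. Syncytial plaques were counted at 30-fold magnification 7 days postinfection. IC50 came from regression of percent inhibition versus log concentration, averaged over duplicate experiments.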

[7] = tested on: Human immunodeficiency virus 2; test: Compound was tested for antiviral activity against HIV-2; assay type: functional, organism-based
[8] = (§6) Compound was tested for antiviral activity against matched pairs of HIV-1 sensitive to AZT; assay type: functional, Human immunodeficiency virus 1
CEM-SS [9] = test: Compound was tested for activity against HIV-1 by syncytial plaque assay performed in duplicate using CEM-SS cells; assay type: functional, cell-based; conditions: Homo sapiens
Method in brief: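 CEM-SS cells made adherent with poly-L-lysine, infected with HIV-1 strain IIIB with or without selected compound concentrations; duplicate sets. Syncytial plaques counted at 30-fold magnification 7 days post-infection. Percent inhibition regressed linearly against log concentration to give IC50; zidovudine positive control in all assays. Values averaged over duplicate or triplicate experiments.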

[10] = (§7) Compound was tested for antiviral activity against HIV-1 resistant to TIBO A-17; assay type: functional, Human immunodeficiency virus 1; method in brief: as §3
[11] = tested on: Human immunodeficiency virus 1; test: as §7; assay type: functional, organism-based; method in brief: as §3
[12] = tested on: Human immunodeficiency virus 2; test: Compound was tested for antiviral activity against HIV-2
[13] = tested on: Human immunodeficiency virus 1; test: as §4; assay type: functional, organism-based; method in brief: as §5
[14] = tested on: Human immunodeficiency virus 1; test: as §6; assay type: functional, organism-based; method in brief: as §5
[15] = tested on: Human immunodeficiency virus 1; test: Compound was tested for antiviral activity against HIV-1 resistant to AZT; assay type: functional, organism-based; method in brief: as §5
[16] = tested on: Human immunodeficiency virus 1; test: Compound was tested for antiviral activity against HIV-1 sensitive to AZT; assay type: functional, organism-based; method in brief: as §5
CEM-SS [17] = test: Compounds were tested for cytotoxicity against CEM-SS cells in terms of incorporation of [3H]dThd; assay type: functional, cell-based; conditions: Homo sapiens; method in brief: as §2

| Compound | IC50 (Human alphaherpesvirus 1) [µM] | IC50 (HFF) [µM] | IC50 (Human betaherpesvirus 5 [1]) [µM] | IC50 (KB) [µM] | IC50 (CEM-SS [2]) [µM] | IC50 [3] [µM] | IC50 (Human betaherpesvirus 5 [4]) [µM] | IC50 [5] [µM] | IC50 [6] [µM] | IC50 [7] [µM] | IC50 [8] [µM] | IC50 (CEM-SS [9]) [µM] | IC50 [10] [µM] | IC50 [11] [µM] | IC50 [12] [µM] | IC50 [13] [µM] | IC50 [14] [µM] | IC50 [15] [µM] | IC50 [16] [µM] | IC50 (CEM-SS [17]) [µM] |
| --- | --- | --- | --- | --- | --- | --- | --- | --- | --- | --- | --- | --- | --- | --- | --- | --- | --- | --- | --- | --- |
| Clc1cc2nc(NC3CC3)n(Cc3ccccc3)c2cc1Cl | > 100 | 33 | 18 | 60 | – | – | – | – | – | – | – | – | – | – | – | – | – | – | – | – |
| O=[N+]([O-])c1ccc(Cn2c(Br)nc3cc(Cl)c(Cl)cc32)cc1 | – | > 100 | – | 40 | > 100 | 14 | > 100 | 11 | 6.9 | 66 | 11 | – | – | – | – | – | – | – | – | – |
| Clc1ccc(Cn2c(Cl)nc3cc(Cl)c(Cl)cc32)cc1 | > 100 | > 100 | – | > 100 | > 100 | – | > 100 | – | 255 | > 30 | 30 | 9.1 | 19 | – | – | – | – | – | – | – |
| Fc1ccc(Cn2c(Cl)nc3cc(Cl)c(Cl)cc32)cc1 | > 100 | > 100 | – | > 100 | > 100 | 37 | > 100 | – | – | – | – | – | – | 19 | > 30 | – | – | – | – | – |
| O=[N+]([O-])c1cccc(Cn2c(Br)nc3cc(Cl)c(Cl)cc32)c1 | – | > 100 | – | 150 | > 100 | 5.3 | > 100 | – | – | 28 | – | – | – | 1 | – | 11 | 8.7 | – | – | – |
| Cc1cccc(Cn2c(Cl)nc3cc(Cl)c(Cl)cc32)c1 | > 100 | > 100 | – | > 100 | > 100 | 14 | > 100 | – | 13 | > 30 | 37 | – | 16 | – | – | – | – | – | – | – |
| Cc1cccc(Cn2c(Br)nc3cc(Cl)c(Cl)cc32)c1 | – | > 100 | – | – | > 100 | 3.5 | > 100 | – | – | 143 | – | – | – | 17 | – | – | – | 9 | 8.7 | – |
| Cc1cn([C@H]2C[C@H](N=[N+]=[N-])[C@@H](CO)O2)c(=O)[nH]c1=O [ZIDOVUDINE] | – | – | – | – | – | – | – | – | – | – | – | 0.0026 | – | – | – | – | – | – | – | 1.9 |
